The source of these data is ChEMBL document CHEMBL1811914, “Bioactive compounds from the aerial parts of Brachystemma calycinum and structural revision of an octacyclopeptide” (J Nat Prod, 2011).

Structures are written as SMILES. The source made the active and inactive calls. The rule behind the calls is not given here. Where a SMILES comes first, the peptide text is derived from it.

Data set [1] concerns CRL-2573. The experiment in a line: Inhibition of high glucose-induced CCL2 secretion in rat CRL-2573 cells at 10 uM after 24 hrs by ELISA. Format: functional, cell-based. Summed up:
(§1)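 Rat mesangial cells (CRL-2573) grown in DMEM with 5.6 mM D-glucose (pH 7.4), 20% FCS, penicillin/streptomycin, 10 mM HEPES. At 80% confluence, growth arrested in 0.5% FCS for 24 h. Pretreated 1 h with compound (1 or 10 μM), then high glucose 24 h. Supernatant analyte quantified by sandwich ELISA, normalized to total cell protein (BCA).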

For data set [2], the system named is CRL-2573. The experiment in a line: Inhibition of high glucose-induced IL-6 secretion in rat CRL-2573 cells at 10 uM after 24 hrs by ELISA. The class given is functional, cell-based. The gist of the method:
as §1
(In an ELISA, binding on a coated surface is turned into a signal by an enzyme label.)

The test system of data set [3] is CRL-2573. As to the kind of experiment: Inhibition of high glucose-induced collagen-4 secretion in rat CRL-2573 cells at 10 uM after 24 hrs by ELISA. Format: functional, cell-based. The gist of the method:
as §1

Data set [4] has as its system CRL-2573. The experiment in a line: Antioxidant activity against high glucose-induced intracellular ROS production in rat CRL-2573 cells assessed as carboxymethyl-H2-dichlorofluorescein diacetate conversion to 2',7'-dichlorofluorescein at 1 to 10 uM preincubated for 1 hr prior to high glucose challenge by flow cytometer. Format: functional, cell-based. Summed up: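 Rat mesangial cells cultured and growth-arrested as for secretion assays. Exposed to 5.6 mM (normal) or 25 mM (high) D-glucose for up to 24 h, with or without compound preincubation. Intracellular ROS then measured.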
On the technique in general: Flow cytometry measures light scatter and fluorescence of single cells or particles in a stream.

For data set [5], the system named is CRL-2573. The experiment in a line: Antioxidant activity against high glucose-induced intracellular superoxide ion production in rat CRL-2573 cells at 1 to 10 uM measured every minute for 30 mins by lucigenin-enhanced chemiluminescence assay in presence of NADPH. Format: functional, cell-based. Summed up: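 Homogenates of cultured rat mesangial cells (100 μg/well) assayed by lucigenin-enhanced chemiluminescence. Dark-adapted lucigenin (5 μM) with or without NADPH (100 μM) added immediately before reading. Signal recorded every minute for 30 min.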

In a further data set the test system is RAW264.7. As to the kind of experiment: Inhibition of LPS-induced nitric oxide production in […] cells at 25 uM. Format: functional, cell-based.
For data set [6], the system named is CRL-2573. As to the kind of experiment: Inhibition of high glucose-induced collagen-1 secretion in rat CRL-2573 cells at 10 uM after 24 hrs by ELISA. The class given is functional, cell-based. The gist of the method:
as §1

Data set [7] is described as follows: Cytotoxicity in rat CRL-2573 cells at 10 uM after 24 hrs by trypan blue exclusion assay. Format: cell-based. The settings on record: crl-2573, 24 h.

As for `COC1CCC(=O)N1[C@@H]1C=C(COC(=O)c2ccc[nH]2)CO1` (some centres undefined), the inhibition result in the data set with CRL-2573 [1], in the data set on CRL-2573 [2] and with CRL-2573 [3] was “Active” throughout.

Take `CC(C)C[C@@H]1NC(=O)CNC(=O)[C@H](C(C)C)NC(=O)[C@@H]2CCCN2C(=O)[C@H](Cc2ccccc2)NC(=O)[C@H]([C@@H](C)O)NC(=O)[C@@H]2CCCN2C(=O)[C@H]([C@@H](C)O)NC1=O` (HELM PEPTIDE1{F.P.V.G.L.T.P.T}$PEPTIDE1,PEPTIDE1,1:R1-8:R2$$$V2.0): the inhibition entry in the data set with CRL-2573 [1], in the data set with CRL-2573 [2] and in the data set on CRL-2573 [3] was “Active” throughout.

Regarding `CC(C)C[C@@H]1NC(=O)CNC(=O)[C@H](C)NC(=O)[C@@H]2CCCN2C(=O)[C@@H]2CCCN2C(=O)[C@H](Cc2ccccc2)NC(=O)[C@H]([C@@H](C)O)NC(=O)[C@H](C)NC1=O` (HELM PEPTIDE1{A.G.L.A.T.F.P.P}$PEPTIDE1,PEPTIDE1,1:R1-8:R2$$$V2.0), the outcome in the data set on CRL-2573 [4] and in the data set with CRL-2573 [5] was Active. In addition, in the data set on RAW264.7, the inhibition result is “inactive”. In addition, the inhibition result with CRL-2573 [1], with CRL-2573 [2], in the data set on CRL-2573 [3] and with CRL-2573 [6] was “Active” throughout. Also, the Activity entry in data set [7] is listed as “Non-toxic”.
